How the values were obtained:
Hepatitis C virus = test: Inhibition of HCV NS5B570n-Con1 expressed in Escherichia coli assessed as radiolabeled nucleotide monophosphate incorporation into acid-insoluble RNA products after 2 hrs by scintillation counting analysis; parameters: species or system Hepacivirus hominis; details: Con1, 2 h
Method in brief: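 IC₅₀ in the NS5B polymerase enzyme assay using genotype 1b NS5B, Con1 strain.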

[1] = Binding affinity to HCV NS5B570n-BK expressed in Escherichia coli by surface plasma resonance assay; format: cell-free, Hepatitis C virus (isolate BK)
Method in brief: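 Kinetic dissociation constant (K_D) measured against genotype 1b NS5B polymerase, BK strain, by surface plasmon resonance.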

[2] = Inhibition of HCV NS5B570n-BK expressed in Escherichia coli assessed as radiolabeled nucleotide monophosphate incorporation into acid-insoluble RNA products after 2 hrs by scintillation counting analysis; parameters: species or system Hepatitis C virus (isolate BK)

IC50 (Hepatitis C virus) | IC50 [2] | Compound | Kd [1]
> 1000 µM |  | O=C1CNC(=O)N1Cc1ccccc1 | 
431 µM |  | CC(C)(C)c1ccc(Cc2ccc[nH]c2=O)cc1 | 
21 µM |  | CC(C)C1NC(=O)N(Cc2ccc(C(C)(C)C)cc2)C1=O (configuration not stated) | 18 µM
220 µM |  | CC1NC(=O)N(Cc2ccc(C(C)(C)C)cc2)C1=O (configuration not stated) | 144 µM

The next lines start with the molecule.

Compound | IC50 (Hepatitis C virus) | IC50 [2] | Kd [1]
COc1ccc(-c2ccc[nH]c2=O)cc1C(C)(C)C |  |  | 0.57 µM
Cc1ccccc1Oc1cccc(-c2ccc[nH]c2=O)c1 | 80 µM |  | 
CCC1NC(=O)N(Cc2ccc(C(C)(C)C)cc2)C1=O (configuration not stated) | 108 µM |  | 93 µM
c1ccc(NNc2ncnc3[nH]ncc23)cc1 |  | 130 µM | 78 µM
CC(C)(C)c1ccc(CN2C(=O)CNC2=O)cc1 | 364 µM |  | 400 µM
O=C1CNC(=O)N1Cc1ccc(Cl)c(Cl)c1 | > 1000 µM |  | 
CC(C)(C)c1cccc(-c2ccc[nH]c2=O)c1 | 4 µM |  | 5.8 µM
